Test [1] concerns MCF7. As to the kind of experiment: Antiproliferative activity against human MCF7 cells. In kind it is functional, cell-based. The procedure, abridged: (§1)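 Growth inhibition in SKBr3 (ER-negative, Her2-overexpressing) and MCF-7 (ER-positive) breast cancer cells, run per an earlier published protocol. Values are mean ± standard deviation of at least two separate experiments, each in triplicate.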

The test system of another test is SK-BR-3. Put plainly: Antiproliferative activity against human SKBR3 cells. In kind it is functional, cell-based. The procedure, abridged: as §1
The test system of test [2] is MCF7. As to the kind of experiment: Effect on Hsp90 protein level in human MCF7 cells at 0.1 to 2.5 uM after 24 hrs by Western blot analysis. In kind it is functional, cell-based. An outline of the steps:
(§2)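 MCF-7 cells were treated with the compound across a concentration series. Cell lysates were then probed by western blot for the Hsp90 client proteins Raf and Akt, for Hsp90 itself, and for actin as a non-Hsp90-dependent control protein.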
In general terms: A western blot detects proteins with antibodies after separation by electrophoresis.

Test [3] deals with T1, Heat shock protein HSP90 (Homo sapiens) (UniProt P07900+P08238). Put plainly: Inhibition of Hsp90 in human MCF7 cells assessed as degradation of client protein Akt after 24 hrs by Western blot analysis. In kind it is cell-based. The procedure, abridged:
as §2

Test [4] concerns the target T1, Heat shock protein HSP90 (Homo sapiens). As to the kind of experiment: Inhibition of Hsp90 in human MCF7 cells assessed as degradation of client protein Raf after 24 hrs by Western blot analysis. In kind it is cell-based. The procedure, abridged:
as §2

Activity calls are given as the source filed them. The rule behind the calls is not given here.

Consider `CC(C)=CCc1cc(C(=O)Nc2cc3ccc(OCCCNCCO)c(C)c3oc2=O)ccc1O`, for which the half-inhibitory concentration (IC50) worked out at 1560 nM in the test on MCF7 [1] and 610 nM in the test on SK-BR-3.

With `CC(C)=CCc1cc(C(=O)Nc2cc3ccc(OCCCN(C)C4CCCCC4)c(C)c3oc2=O)ccc1O`, the IC50 in the test on MCF7 [1] came out at 1080 nM; in the test with SK-BR-3, 970 nM.

`CCN(C)CCCOc1ccc2cc(NC(=O)c3ccc(O)c(CC=C(C)C)c3)c(=O)oc2c1C`: the results for the IC50 in the test with MCF7 [1] and in the test on SK-BR-3 were 2190 nM and 730 nM, respectively.

As to `CCCNCCCOc1ccc2cc(NC(=O)c3ccc(O)c(CC=C(C)C)c3)c(=O)oc2c1C`, the 50% inhibitory concentration (IC50) with MCF7 [1] worked out at 980 nM; with SK-BR-3 it was 990 nM.

In the case of `CC(C)=CCc1cc(C(=O)Nc2cc3ccc(OCC4CCCNC4)c(C)c3oc2=O)ccc1O` (stereo not given), the IC50 in the test on MCF7 [1] came to 790 nM; with SK-BR-3, 600 nM.

As to `CC(C)=CCc1cc(C(=O)Nc2cc3ccc(OCCCN4CCN(C)CC4)c(C)c3oc2=O)ccc1O`, the results for the half-inhibitory concentration (IC50) with MCF7 [1] and in the test on SK-BR-3 were 1200 nM and 1010 nM, respectively.

`CC(C)=CCc1cc(C(=O)Nc2cc3ccc(OCCCN(C)c4ccccc4)c(C)c3oc2=O)ccc1O`: the IC50 with MCF7 [1] and in the test on SK-BR-3 was > 50000 nM throughout.

As to `CC(C)=CCc1cc(C(=O)Nc2cc3ccc(OCCCN[C@H](C)c4ccccc4)c(C)c3oc2=O)ccc1O`, the figures for the IC50 in the test with MCF7 [1] and with SK-BR-3 were 1450 nM and 1000 nM, respectively.

As to `CC(=O)Oc1ccc(C(=O)Nc2cc3ccc(OCC4CCCN(C)C4)c(C)c3oc2=O)cc1CC=C(C)C` (stereo not given), the values for the IC50 with MCF7 [1] and in the test with SK-BR-3 were 1650 nM and 740 nM, respectively.

Turning to `CC(C)=CCc1cc(C(=O)Nc2cc3ccc(OCCCNC(C)(C)c4ccccc4)c(C)c3oc2=O)ccc1O`, the IC50 is 1070 nM with MCF7 [1] and 960 nM in the test with SK-BR-3.

For `CC(C)=CCc1cc(C(=O)Nc2cc3ccc(OCCCN4CCCC4)c(C)c3oc2=O)ccc1O`, the IC50 in the test on MCF7 [1] amounted to 990 nM; with SK-BR-3, 720 nM.

On to `CC(C)=CCc1cc(C(=O)Nc2cc3ccc(OCCCNC45CC6CC(CC(C6)C4)C5)c(C)c3oc2=O)ccc1O`, for which, in the test on MCF7 [2], the outcome was inactive. Also, the inhibition result in test [3] and in test [4] was “Dose-dependent effect” throughout. Further, the IC50 is 320 nM with MCF7 [1] and 310 nM with SK-BR-3.

Take `CC(C)=CCc1cc(C(=O)Nc2cc3ccc(OCC4CCCN(C)C4)c(C)c3oc2=O)ccc1O` (stereo not given): the IC50 worked out at 2640 nM in the test with MCF7 [1] and 1300 nM in the test on SK-BR-3.

Turning to `CCN(CC)CCCOc1ccc2cc(NC(=O)c3ccc(O)c(CC=C(C)C)c3)c(=O)oc2c1C`, the IC50 in the test on MCF7 [1] was determined as 6390 nM; in the test with SK-BR-3, 4900 nM.

As to `CC(=O)Oc1ccc(C(=O)Nc2cc3ccc(OCC4CCN(C)C4)c(C)c3oc2=O)cc1CC=C(C)C` (stereo not given), the half-maximal inhibitory concentration (IC50) with MCF7 [1] is 1880 nM; in the test on SK-BR-3, 880 nM.

As for `CO[C@@H]1[C@@H](O)[C@@H](O)[C@H](Oc2ccc3cc(NC(=O)c4ccc(O)c(CC=C(C)C)c4)c(=O)oc3c2C)OC1(C)C`, in the test with SK-BR-3, it took 10000 nM to reach half-maximal inhibition (IC50).

On to `CC(C)=CCc1cc(C(=O)Nc2cc3ccc(OCCCN(C)C(C)(C)C)c(C)c3oc2=O)ccc1O`, for which the IC50 was 1140 nM in the test on MCF7 [1] and 880 nM in the test with SK-BR-3.

Take `CC(C)=CCc1cc(C(=O)Nc2cc3ccc(OCCC4CCCCN4)c(C)c3oc2=O)ccc1O` (stereo not given): the values for the IC50 with MCF7 [1] and in the test with SK-BR-3 were 710 nM and 640 nM, respectively.

For `CC(C)=CCc1cc(C(=O)Nc2cc3ccc(OCCCNc4ccccc4)c(C)c3oc2=O)ccc1O`, the IC50 in the test on MCF7 [1] and in the test with SK-BR-3 was > 50000 nM each time.

Regarding `CCNCCCOc1ccc2cc(NC(=O)c3ccc(O)c(CC=C(C)C)c3)c(=O)oc2c1C`, the IC50 in the test with MCF7 [1] is 980 nM; with SK-BR-3 it was 720 nM.

Regarding `CC(C)=CCc1cc(C(=O)Nc2cc3ccc(OCCCN4CCCCC4)c(C)c3oc2=O)ccc1O`, the IC50 with MCF7 [1] and in the test on SK-BR-3 was > 50000 nM each time.

Consider `CC(C)=CCc1cc(C(=O)Nc2cc3ccc(OCCCNCC(N)=O)c(C)c3oc2=O)ccc1O`, for which the IC50 with MCF7 [1] is 1460 nM; in the test with SK-BR-3, 2290 nM.

For the compound `CC(C)=CCc1cc(C(=O)Nc2cc3ccc(OCCCNCc4ccccc4)c(C)c3oc2=O)ccc1O`, the figures for the IC50 in the test on MCF7 [1] and in the test on SK-BR-3 were 910 nM and 470 nM, respectively.

As to `CC(C)=CCc1cc(C(=O)Nc2cc3ccc(OCCCN[C@@H]4C[C@H]5CC[C@@H]4C5)c(C)c3oc2=O)ccc1O`, the IC50 with MCF7 [1] stood at 1030 nM; in the test with SK-BR-3 it was 770 nM.

`COC(=O)CNCCCOc1ccc2cc(NC(=O)c3ccc(O)c(CC=C(C)C)c3)c(=O)oc2c1C`: the IC50 was determined as 2820 nM with MCF7 [1] and 1060 nM with SK-BR-3.

As for `CC(=O)Oc1ccc(C(=O)Nc2cc3ccc(OCCC4CCCCN4)c(C)c3oc2=O)cc1CC=C(C)C` (stereo not given), the IC50 with MCF7 [1] was 710 nM; with SK-BR-3, 640 nM.

For `CCCN(CCC)CCCOc1ccc2cc(NC(=O)c3ccc(O)c(CC=C(C)C)c3)c(=O)oc2c1C`, the IC50 with MCF7 [1] and in the test on SK-BR-3 was > 50000 nM in each case.

On to `CC(C)=CCc1cc(C(=O)Nc2cc3ccc(OCCCN(C(C)C)C(C)C)c(C)c3oc2=O)ccc1O`, for which the IC50 was 1310 nM in the test on MCF7 [1] and 1600 nM in the test on SK-BR-3.

Regarding `CC(C)=CCc1cc(C(=O)Nc2cc3ccc(OCC4CCN(C)C4)c(C)c3oc2=O)ccc1O` (stereo not given), the IC50 in the test on MCF7 [1] was 1550 nM; with SK-BR-3 it was 920 nM.

For `CC(C)=CCc1cc(C(=O)Nc2cc3ccc(OCCCNCC(=O)O)c(C)c3oc2=O)ccc1O`, the values for the IC50 in the test on MCF7 [1] and with SK-BR-3 were 18100 nM and 7570 nM, respectively.

`CC(=O)Oc1ccc(C(=O)Nc2cc3ccc(OCC4CCCNC4)c(C)c3oc2=O)cc1CC=C(C)C` (stereo not given): the results for the IC50 in the test on MCF7 [1] and in the test with SK-BR-3 were 820 nM and 620 nM, respectively.

`CC(C)=CCc1cc(C(=O)Nc2cc3ccc(OCCCN(C)Cc4ccccc4)c(C)c3oc2=O)ccc1O`: the IC50 with MCF7 [1] is 11500 nM; with SK-BR-3, 10700 nM.

As to `CC(C)=CCc1cc(C(=O)Nc2cc3ccc(OCCCNC(C)C)c(C)c3oc2=O)ccc1O`, the IC50 in the test on MCF7 [1] was determined as 740 nM; in the test on SK-BR-3, 750 nM.

Take `CC(C)=CCc1cc(C(=O)Nc2cc3ccc(OCCCN4CCNCC4)c(C)c3oc2=O)ccc1O`: the IC50 in the test with MCF7 [1] turned out to be 930 nM; with SK-BR-3 it was 820 nM.

Turning to `CC(C)=CCc1cc(C(=O)Nc2cc3ccc(OCCCNC(C)(C)C)c(C)c3oc2=O)ccc1O`, the values for the IC50 in the test with MCF7 [1] and with SK-BR-3 were 950 nM and 660 nM, respectively.

Take `CC(C)=CCc1cc(C(=O)Nc2cc3ccc(OCCCNC4CCCCC4)c(C)c3oc2=O)ccc1O`: the half-maximal inhibitory concentration (IC50) in the test on MCF7 [1] is 1070 nM; in the test with SK-BR-3, 660 nM.

As to `CC(C)=CCc1cc(C(=O)Nc2cc3ccc(OCCCNCC(C)C)c(C)c3oc2=O)ccc1O`, the IC50 in the test on MCF7 [1] is 1320 nM; in the test with SK-BR-3 it was 1030 nM.

With `CC(C)=CCc1cc(C(=O)Nc2cc3ccc(OCCCN(C)C(C)C)c(C)c3oc2=O)ccc1O`, the IC50 came out at 1050 nM in the test with MCF7 [1] and 570 nM in the test with SK-BR-3.

For the compound `CC(C)=CCc1cc(C(=O)Nc2cc3ccc(OCCCN4CCOCC4)c(C)c3oc2=O)ccc1O`, the half-inhibitory concentration (IC50) in the test with MCF7 [1] and in the test on SK-BR-3 was > 50000 nM in each case.

Usually IC50 stands for the concentration that gives 50% inhibition. Lower therefore signals higher potency.

The record behind these values is ChEMBL document CHEMBL2311393 (Bioorg Med Chem Lett, 2013).
